Measured values published in ChEMBL document CHEMBL4033643, “Synthesis and in vitro antitumour activity of crassalactone D, its stereoisomers and novel cinnamic ester derivatives” (Eur J Med Chem, 2017).
Activity calls are given as the source filed them. The calls are words filed in the database; no cut-off is given here.

Assays:
K562 [1] = assay: Cell cycle arrest in human K562 cells assessed as total cell levels at G0/G1 phase at IC50 after 72 hrs by propidium iodide staining based flow cytometry (reference value: 39.97%); assay type: functional
K562 [2] = assay: Cytotoxicity against human K562 cells assessed as reduction in cell viability after 72 hrs by MTT assay; assay type: functional, cell-based; conditions: K562, 72 h
K562 [3] = assay: Induction of apoptosis in human K562 cells assessed as specific necrosis by Annexin V-FITC/propidium iodide staining based flow cytometry; assay type: functional; parameters: concentration or dose not given beside the values
MDA-MB-231 = assay: Cytotoxicity against human MDA-MB-231 cells assessed as reduction in cell viability after 72 hrs by MTT assay; assay type: functional, cell-based; conditions: MDA-MB-231, 72 h
MRC5 = assay: Cytotoxicity against human MRC5 cells assessed as reduction in cell viability after 72 hrs by MTT assay; assay type: cell-based; conditions: MRC5, 72 h
K562 [4] = assay: Induction of apoptosis in human K562 cells assessed as total necrotic cells by Annexin V-FITC/propidium iodide staining based flow cytometry (reference value: 0.23%); assay type: functional
K562 [5] = assay: Induction of apoptosis in human K562 cells assessed as gated early apoptotic cells by Annexin V-FITC/propidium iodide staining based flow cytometry (reference value: 3.18%); assay type: functional
K562 [6] = assay: Cell cycle arrest in human K562 cells assessed as total cell levels at M4 phase at IC50 after 72 hrs by propidium iodide staining based flow cytometry (reference value: 0.50%); assay type: functional
K562 [7] = assay: Induction of apoptosis in human K562 cells assessed as gated necrotic cells by Annexin V-FITC/propidium iodide staining based flow cytometry (reference value: 0.24%); assay type: functional
K562 [8] = assay: Cell cycle arrest in human K562 cells assessed as accumulation at G2/M phase at IC50 after 72 hrs by propidium iodide staining based flow cytometry (reference value: 19.01%); assay type: functional
K562 [9] = assay: Cell cycle arrest in human K562 cells assessed as accumulation at S phase at IC50 after 72 hrs by propidium iodide staining based flow cytometry (reference value: 41.03%); assay type: functional
Jurkat = assay: Cytotoxicity against human Jurkat cells assessed as reduction in cell viability after 72 hrs by MTT assay; assay type: functional, cell-based
Raji = assay: Cytotoxicity against human Raji cells assessed as reduction in cell viability after 72 hrs by MTT assay; assay type: functional, cell-based
K562 [10] = assay: Induction of apoptosis in human K562 cells assessed as decrease in Bcl-2 expression level by Western blot analysis; assay type: functional, cell-based
How it was run: (§1)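 Western blot of treated K562 cells for Bcl-2, Bax, activated caspase 3 and cleaved PARP (85 kDa fragment). Blots developed by ECL, with band expression quantified by densitometry against an untreated control sample.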

K562 [11] = assay: Induction of apoptosis in human K562 cells assessed as gated late apoptotic cells by Annexin V-FITC/propidium iodide staining based flow cytometry (reference value: 0.88%); assay type: functional
K562 [12] = assay: Induction of apoptosis in human K562 cells assessed as specific apoptosis by Annexin V-FITC/propidium iodide staining based flow cytometry; assay type: functional; parameters: concentration or dose not given beside the values
K562 [13] = assay: Cell cycle arrest in human K562 cells assessed as total cell levels at S phase at IC50 after 72 hrs by propidium iodide staining based flow cytometry (reference value: 36.49%); assay type: functional
K562 [14] = assay: Cell cycle arrest in human K562 cells assessed as accumulation at G0/G1 phase at IC50 after 72 hrs by propidium iodide staining based flow cytometry (reference value: 38.48%); assay type: functional
K562 [15] = assay: Induction of apoptosis in human K562 cells assessed as total early apoptotic cells by Annexin V-FITC/propidium iodide staining based flow cytometry (reference value: 3.07%); assay type: functional
HeLa = assay: Cytotoxicity against human HeLa cells assessed as reduction in cell viability after 72 hrs by MTT assay; assay type: functional, cell-based
HL-60 = assay: Cytotoxicity against human HL60 cells assessed as reduction in cell viability after 72 hrs by MTT assay; assay type: functional, cell-based; conditions: HL-60, 72 h
K562 [16] = assay: Induction of apoptosis in human K562 cells assessed as gated viable cells by Annexin V-FITC/propidium iodide staining based flow cytometry (reference value: 95.78%); assay type: functional
A549 = assay: Cytotoxicity against human A549 cells assessed as reduction in cell viability after 72 hrs by MTT assay; assay type: functional, cell-based; conditions: A549, 72 h
K562 [17] = assay: Cell cycle arrest in human K562 cells assessed as accumulation at sub G1 phase at IC50 after 72 hrs by propidium iodide staining based flow cytometry (reference value: 1.48%); assay type: functional
K562 [18] = assay: Induction of apoptosis in human K562 cells assessed as total late apoptotic cells by Annexin V-FITC/propidium iodide staining based flow cytometry (reference value: 0.77%); assay type: functional
K562 [19] = assay: Cell cycle arrest in human K562 cells assessed as total cell levels at G2/M phase at IC50 after 72 hrs by propidium iodide staining based flow cytometry (reference value: 14.31%); assay type: functional
MCF7 = assay: Cytotoxicity against human MCF7 cells assessed as reduction in cell viability after 72 hrs by MTT assay; assay type: functional, cell-based; conditions: MCF7, 72 h
K562 [20] = assay: Induction of apoptosis in human K562 cells assessed as total viable cells by Annexin V-FITC/propidium iodide staining based flow cytometry (reference value: 92.45%); assay type: functional
K562 [21] = assay: Induction of apoptosis in human K562 cells assessed as increase in Bax expression level by Western blot analysis; assay type: functional, cell-based; how it was run: as §1

Structure (SMILES)	Activity (K562 [1])	IC50 (K562 [2])	Activity (K562 [3])	IC50 (MDA-MB-231)	IC50 (MRC5)	Activity (K562 [4])	Activity (K562 [5])	Activity (K562 [6])	Activity (K562 [7])	Activity (K562 [8])	Activity (K562 [9])	IC50 (Jurkat)	IC50 (Raji)	Activity (K562 [10])	Activity (K562 [11])	Activity (K562 [12])	Activity (K562 [13])	Activity (K562 [14])	Activity (K562 [15])	IC50 (HeLa)	further results
O=C1C=C[C@]2(C[C@H](OC(=O)/C=C/c3ccc(F)cc3)[C@H](c3ccccc3)O2)O1	19.29%	9.05 µM	3.78%	1.02 µM	> 100 µM	0.23%	83.24%	4.05%	0.36%	24.82%	37.11%	15.4 µM	17.3 µM	Active	2.62%	85.69%	31.52%	23.2%	60.46%	12 µM	IC50 (HL-60): 12 µM; Activity (K562 [16]): 13.78%; IC50 (A549): 1.21 µM; Activity (K562 [17]): 14.87%; Activity (K562 [18]): 1.7%; Activity (K562 [19]): 29.05%; IC50 (MCF7): 15.6 µM; Activity (K562 [20]): 2.45%; Activity (K562 [21]): Active
O=C1C=C[C@@]2(C[C@H](OC(=O)/C=C/c3ccc(F)cc3)[C@@H](c3ccccc3)O2)O1	36.51%	1.05 µM	3.58%	> 100 µM	> 100 µM	0.52%	6.46%	2.31%	0.54%	22.5%	33.71%	22.2 µM	55.4 µM	Active	1.38%	4.02%	30.81%	41.18%	6.24%	2.21 µM	IC50 (HL-60): 4.48 µM; Activity (K562 [16]): 91.63%; IC50 (A549): 25.5 µM; Activity (K562 [17]): 2.61%; Activity (K562 [18]): 1.33%; Activity (K562 [19]): 19.95%; IC50 (MCF7): 21.5 µM; Activity (K562 [20]): 88.51%; Activity (K562 [21]): Active
COc1ccc(/C=C/C(=O)O[C@H]2C[C@@]3(C=CC(=O)O3)O[C@@H]2c2ccccc2)cc1	26.37%	1.11 µM	3.15%	> 100 µM	> 100 µM	0.78%	14.31%	1.35%	0.96%	25.07%	42.64%	21.1 µM	99.8 µM	inactive	4.41%	15.35%	36.83%	30.72%	11.61%	3.64 µM	IC50 (HL-60): 6.37 µM; Activity (K562 [16]): 80.32%; IC50 (A549): 23.1 µM; Activity (K562 [17]): 1.57%; Activity (K562 [18]): 3.58%; Activity (K562 [19]): 22.36%; IC50 (MCF7): 2.22 µM; Activity (K562 [20]): 65.19%; Activity (K562 [21]): Active
O=C1C=C[C@]2(C[C@H](OC(=O)/C=C/c3ccc(F)cc3)[C@@H](c3ccccc3)O2)O1	37.36%	8.45 µM	3.28%	> 100 µM	> 100 µM	0.78%	9.86%	1.87%	0.83%	29.4%	28.31%	15.6 µM	34.1 µM	inactive	1.85%	8.05%	26.82%	40.27%	9.21%	6.12 µM	IC50 (HL-60): 24.1 µM; Activity (K562 [16]): 87.45%; IC50 (A549): > 100 µM; Activity (K562 [17]): 2.02%; Activity (K562 [18]): 1.73%; Activity (K562 [19]): 27.34%; IC50 (MCF7): 9.65 µM; Activity (K562 [20]): 81.7%; Activity (K562 [21]): Active
